Source: ChEMBL document CHEMBL4513216, “Probing the Open Global Health Chemical Diversity Library for Multistage-Active Starting Points for Next-Generation Antimalarials” (ACS Infect Dis, 2020)

Assay: Toxicity liver stage against HepG2, at 10uM
Format: cell-based
Set-up: test concentration 10 uM, cell line HepG2-A16-CD81EGFP
Conditions: human, HepG2-A16-CD81EGFP cells; read-out: INHIBITION
Outline: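 Uninfected HepG2-A16-CD81EGFP cells, 3 × 10^3 per well, 1536-well, plated on prespotted compound at 10 μM final, parasite-free screening media added to match infected plates; puromycin 10 μM positive, DMSO 0.5% negative; run in parallel with 48 h PbLuc assay at 37 °C, 5% CO2; viability by CellTiter-Glo luminescence, normalized to controls.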

Compound | cytotoxicity at 10 µM
CC(CN1CCOCC1)OC(=O)c1ccccc1Cl (configuration not stated) | -4.52%
COCCn1cnc2ccc(NC(=O)c3c(C)noc3C)cc2c1=O | 4.13%
CCc1c(C)nc2n(c1=O)CC(C(=O)NCc1cccs1)CS2 (configuration not stated) | 15.2%
Cc1nc(N2CCOCC2)nc(C)c1NC(=O)Cc1ccc(Cl)cc1 | -4%
COCCn1c2c(ccc1=O)CC(N)CC2 (configuration not stated) | 9.77%
CN1CCCC2(C1)CN(C(=O)C1CCCCC1)CCO2 (configuration not stated) | 0.994%
Cc1cccc(CN2CCc3nnc(CN(C)C)n3CC2)n1 | -1.54%
Cc1nnc([C@H]2C[C@@H]3CCN(Cc4cc(C)on4)C[C@H]3O2)[nH]1 | -5.03%
Cc1noc([C@H]2COC[C@H]3CN(C(=O)Cc4cccs4)C[C@H]32)n1 | 3.3%
COCCN1CC[C@H]2OCC[C@@H](C(=O)Nc3cccnc3)[C@@H]2C1 | 4.81%
CC(C)NC(=O)CC1(Cn2cnnn2)CCCCC1 | 9.54%
CNc1nc2c(s1)C(c1cc(Cl)ccc1F)CC(=O)N2 (configuration not stated) | 10.3%
Cc1noc(C2CCN(C(=O)C3CCCO3)CC2)n1 (configuration not stated) | 3.95%
Cc1c(S(=O)(=O)NCC(C)Cn2cc(Cl)cn2)cnn1C (configuration not stated) | 0.446%
Cn1cc(CN2CCC(c3ncc(Cl)cc3S(C)(=O)=O)CC2)cn1 | -0.83%
CN1CCCC(c2cccc(-c3cccc(F)c3)n2)C1 (configuration not stated) | -2.4%
COCCC(=O)N1CCCC(c2n[nH]cc2C)C1 (configuration not stated) | -1.75%
O=C1CN(Cc2ccc3ccccc3n2)CCN1C1CCCC1 | -3.45%
CCc1nnc2n1CCN(c1nc3ccccc3o1)C2 | 2.11%
O=c1n(CCNCc2ccc(-c3ccccc3)cc2)nc2ccccn12 | 0.932%
CCN(CC)C(=O)CCNC(=O)c1c[nH]c2ccc(OC)cc12 | 1.86%
O=C(CC1COCCN1C(=O)c1cscn1)c1ccccc1 (configuration not stated) | 6.24%
Cc1cc(CC(=O)NCC(O)COc2ccc(F)c(F)c2)no1 (configuration not stated) | -5.03%

Compound | cytotoxicity at 10 µM
O=C(c1cccnc1)N1CCSCC1 | -15.1%
Cc1cccc(CN2CCC(NCC3CNc4cc(C)nn4C3)CC2)c1 (configuration not stated) | 7.36%
CCc1csc(C2CCCN(C(=O)c3ccc4c(c3)OCO4)C2)n1 (configuration not stated) | 1.71%
Cc1cnn(CC2CC2)c1NC(=O)c1cccnc1O | 6.62%
CC(c1nnc(-c2ccccc2)o1)N1CCc2cncnc2C1 (configuration not stated) | 8.59%
Cc1cc(=O)n2nc(Oc3cccc(I)c3)sc2n1 | 3.63%
COc1ccc(CC2CCCN2CCCC#N)cc1 (configuration not stated) | -54.7%
CC(O)CNC(=O)NCCCN1CCN(c2ncccn2)CC1 (configuration not stated) | -48.8%
Cc1ncoc1C(=O)N1CC[C@@]2(C[C@H](NS(C)(=O)=O)CCO2)C1 | -73%
CCS(=O)(=O)NC1CCc2c(ccc(=O)n2CC2CC2)C1 (configuration not stated) | -67.2%
CC(C)NC(=O)C1CN(C(=O)NCc2ccccc2)CC12CCOCC2 (configuration not stated) | -84.6%
CCOCC1CN(Cc2cnn(C)c2)Cc2cnn(C)c21 (configuration not stated) | -89.6%
O=C(C1CCOCC1)N1CC[C@@H](N2CCOCC2)[C@@H]1Cc1ccccc1 | -77.2%
CC(=O)N1CC[C@H]2OCC[C@@H](C(=O)NCc3ccco3)[C@H]2C1 | -81.5%
CCOC[C@@H]1CCC[C@@]12CN(Cc1nccs1)CCO2 | 1.77%
Cc1cc(N[C@H]2CN(CC(C)(C)N3CCOCC3)C[C@@H]2C2CC2)ncn1 | 2.03%
CCNC(=O)Cc1ccc(-c2cccc3c2CCNC3)cc1 | 13.6%
CCNC(=O)Cn1ncc(N(C)CCc2ccccc2)cc1=O | 5.69%
O=C(O)C1(n2cccn2)CCN(Cc2nc(-c3ccccc3)no2)CC1 | 6.74%
CC(C)(C)c1cc(CN2CCOCC(O)C2)n[nH]1 (configuration not stated) | -3.89%
COCCN1CC2(CCCN(C(=O)NCc3ccccc3)C2)CCC1=O (configuration not stated) | -9.31%
CCC(=O)N1CCN(C(=O)CCn2cc(Cl)cn2)[C@H]2CS(=O)(=O)C[C@H]21 | -6.39%
Cc1ccc(NC2CCCN(CCCc3ccccc3)C2)nn1 (configuration not stated) | -2.81%

Compound | cytotoxicity at 10 µM
CNC(=O)CCN(C)c1nc(-c2ccncc2)nc2c1CCNC2 | -1.54%
O=C(CCn1ccccc1=O)N1CCN(Cc2cccc(Cl)c2)CC1 | -1.97%
CCN1CC(C(=O)N2CCN(CCn3cccc3)CC2)CC1=O (configuration not stated) | -3.64%
Cc1ccc(-c2nnc(CN3CC[C@H](CO)[C@@H](O)C3)o2)n1C | -4.39%
O=c1cc(-c2ccncc2)nc(-c2ccc(CN3CC[C@@H](O)C3)cc2)[nH]1 | 3.03%
CC(=O)NCC(=O)N(CCN1CCOCC1)Cc1ccco1 | -9.04%
CCNc1ncc(C(=O)N(C)Cc2nc3cc(Cl)ccc3[nH]2)cn1 | -44.3%
CCN(C)Cc1n[nH]c(=O)n1-c1cc(F)ccc1C | 11.4%
COc1cccc2c1OCC(C(=O)NCc1nc3c(s1)CCCC3)C2 (configuration not stated) | -43.3%
CCOCCn1c(=O)n(Cc2ccc(F)cc2)c2ncc(C(=O)O)cc21 | 0.902%
CC(C)c1cc(NC(CCO)c2ccccc2)n2nccc2n1 (configuration not stated) | -45.4%
CCc1oc(C(=O)N(C)Cc2nonc2C)cc1CN(CC)CC | -10.3%
CNC(=O)c1nc(Cn2ncc3ccccc3c2=O)no1 | 6.6%
CCN(Cc1cccc(C(=O)Nc2cn(C)nn2)c1)[C@H]1COC[C@@H]1O | -2.77%
CCn1cnnc1CNC(=O)N1CCN(c2ccccc2O)CC1 | -1.47%
Cc1noc(C)c1CN(Cc1cccs1)C1CCS(=O)(=O)C1 (configuration not stated) | -0.375%
Cc1oc(-c2cccs2)nc1C(=O)N1CCCC1Cn1cccn1 (configuration not stated) | -7.22%
CCCc1n[nH]c(C2CN(C(=O)c3cncnc3C)CCO2)n1 (configuration not stated) | -12.9%
CC(C)c1nn(C)c(N(C)C)c1CNCCC(=O)NC1CCCCC1 | -2.89%
CC1CN(C)CCN1CC(=O)NCCOc1ccc(Cl)cc1 (configuration not stated) | -8.69%
Cc1ccc(C(=O)NS(=O)(=O)c2ccccc2Cl)c(=O)[nH]1 | -8.81%
Cn1ccc(C(=O)N2CCN(c3ccccn3)CC2)cc1=O | -9.43%
O=C(CCOc1ccccc1F)N1CCCC(n2cncn2)C1 (configuration not stated) | -1.22%

Compound | cytotoxicity at 10 µM
O=C(c1cccnc1N1CCOCC1)N1CCCC(n2cncn2)C1 (configuration not stated) | -3.37%
CC(=O)c1ccc(OCC(=O)NS(=O)(=O)c2cccnc2)cc1 | -18%
N#Cc1cn(C2CC2)c(=O)n(CC(O)c2ccc(F)cc2)c1=O (configuration not stated) | 2.37%
O=C(Nc1cn[nH]c1)c1ccncc1 | -6.01%
CN(Cc1ccncc1)C(=O)NC1CCCN(c2ncccn2)C1 (configuration not stated) | -14%
Cn1cnnc1C1CCN(C(=O)c2cc3c(s2)CCCC3)CC1 | -19%
O=C(c1cnc2c(cnn2C2CCCC2)c1)N1CCCSCC1 | -9.3%
CCc1nccn1CC1CCCN1S(=O)(=O)Cc1ccccc1 (configuration not stated) | -13.4%
Cc1cnc(CN2CCCC(c3cc(C)[nH]n3)C2)cn1 (configuration not stated) | 0.802%
Cc1cc(OCC(=O)N2CCCC(c3noc(C(C)C)n3)C2)no1 (configuration not stated) | -4.56%
CC(C)(C)n1ncc2c1CCCC2NCc1cccc2c1OCCO2 (configuration not stated) | -2.69%
COc1ccc(N(C)Cc2nc3c(cnn3C)c(=O)[nH]2)cc1OC | -10.7%
Cc1cnn(CC2CCCCN2C(=O)Cc2cccc(F)c2)c1 (configuration not stated) | -10.7%
CCNc1cc2c(nn1)CCN(C(=O)c1cc(C)n(C3CC3)c1C)C2 | -0.282%
Cc1ccc(-c2nc(CN3CCCC(C(=O)N(C)C)C3)cs2)o1 (configuration not stated) | -14%
O=C(c1ccnc(-n2ccnc2)c1)N1CCCC(n2cccn2)C1 (configuration not stated) | 1.21%
COCCNC(=O)CN1CCCC1c1c(C)nn(C)c1Cl (configuration not stated) | -0.185%
c1ncn(CC2CN(CCCOc3ccc4c(c3)OCO4)CCO2)n1 (configuration not stated) | -1.85%
Cc1ccc(N2CCCC(NCc3sccc3C)C2)nn1 (configuration not stated) | -3.8%
CCc1nccn1C1CCCN(C(=O)c2cccc3c2OCO3)C1 (configuration not stated) | -8.87%
O=C(NCCNc1ncccn1)C1CC(=O)N(CC2CC2)C1 (configuration not stated) | -14%
Cc1cnc(C(=O)NC(COCC(C)C)c2ccco2)cn1 (configuration not stated) | -19.6%
CCc1nccn1C1CCCN(C(=O)c2ccc3[nH]c(=O)[nH]c3c2)C1 (configuration not stated) | -3.71%

Compound | cytotoxicity at 10 µM
O=C(NCCN1CCCCC1)c1scnc1Cl | -7.69%
Cc1csc(N2CCCN(C(=O)C(C)n3ccnc3)CC2)n1 (configuration not stated) | -9.46%
Cc1ccc(N(C)C2CCN(C(=O)CCc3ccco3)CC2)nn1 | -7%
O=C(NCC1CCOC1)c1ccc(OCC(F)(F)F)nc1 (configuration not stated) | -5.64%
CN(CC1COc2ccccc2O1)C(=O)NCCCn1cncn1 (configuration not stated) | -0.884%
Cc1nn(C)c(N2CCOCC2)c1CNC1CCc2ccccc2C1 (configuration not stated) | -11.4%
COc1ccc(NC(=O)c2ccc(-n3ncc(C#N)c3N)cc2)cn1 | -5.77%
CC1CCN(c2cncc(CCC3CCCN3)n2)CC1 (configuration not stated) | 4.52%
O=C1CCC2(CCC(NC(=O)NCc3cccnc3)CC2)N1 (configuration not stated) | -5.25%
CC(C)OCc1nn(C)c2c1CN(Cc1cccs1)CC2 | -99.5%
CNC(=O)CN1CCOCC12CCN(C(=O)c1ccccc1)CC2 | -82.2%
NC(=O)C1CNCCN1C(=O)COc1ccccc1 (configuration not stated) | 1.6%
O=C(c1ccccn1)N1CCCC2(CCN(c3ccsc3)C2=O)C1 (configuration not stated) | -136%
COCC1CN(C(=O)Cc2cccc(F)c2)Cc2ccnn2C1 (configuration not stated) | -73%
Cc1nc(CN2CC3(CCN(c4cnccn4)C3)CC2=O)cs1 (configuration not stated) | 1.36%
COc1c(CNC2CCc3cc(F)ccc32)c(C)nn1C (configuration not stated) | -8.11%
CCN1CC[C@@]2(C(=O)Nc3ccccc3)CCN(S(C)(=O)=O)CC[C@@H]12 | 7.14%
COC[C@]12COC[C@H]1CN(Cc1ccc3c(c1)OCO3)C2 | -108%
CCO[C@@H]1CC[C@H]2[C@H]1OCCN2Cc1ccoc1 | -96.9%
Cn1cc(-c2cnc(N3CCOCC3)nc2)cc1C(=O)NCCO | 7.15%
